In one data set the test system is L1210. The data set can be described thus: In vitro growth inhibition of murine leukemia L1210 cells after 40 hours exposure. The data set is classed as functional, cell-based. As to conditions: Mus musculus, L1210, 40 h.
Data set [1] in a line: The pKa value spectrophotometrically in water at 25 degree Centigrade. In kind it is physicochemical.
In data set [2] the test system is P388. The data set can be described thus: Percent increase in life span of drug treated tumor( P388 leukemia cells)-bearing animal compared to that of untreated tumor bearing control when treated at optimal dose; NA means not active compound inactive at all dose levels up to toxic ones. In kind it is functional. To be noted: Mus musculus.
For data set [3], the system named is P388. The data set can be described thus: Optimal dose administered intraperitoneally as a solution in 0.1 mL of 30% v/v ethanol-water on days 1,5 and 9 after intraperitoneal inoculation of 10 e6 P388 leukemia cells. The data set is classed as functional, Mus musculus.
Data set [4] relates to P388. The data set can be described thus: Percent increase in life span of drug treated tumor( P388 leukemia cells)-bearing animal compared to that of untreated tumor bearing control when treated at optimal dose; Compound inactive at all dose levels up to toxic ones. In kind it is functional. As to conditions: Mus musculus.
Data set [5] has as its system Nucleic Acid. Briefly: The compound was tested for DNA (from Escherichia coli plasmid pNZ116 ) binding constant to poly[d(A-T)] determined by ethidium bromide displacement. In kind it is nucleic-acid assay. The method, boiled down: (§1)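 Binding constants to poly[d(A-T)] and poly[d(G-C)] were determined by ethidium bromide displacement.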
Data set [6] concerns Nucleic Acid. The data set can be described thus: The compound was tested for DNA (from Escherichia coli plasmid pNZ116 ) binding constant to poly[d(G-C)] determined by ethidium bromide displacement. The data set is classed as nucleic-acid assay. The method, boiled down:
as §1

Data set [7] relates to P388. The data set can be described thus: Percent increase in life span of drug treated tumor( P388 leukemia cells)-bearing animal compared to that of untreated tumor bearing control when treated at optimal dose; NA means not active. The data set is classed as functional. As to conditions: Mus musculus.
Data set [8] concerns P388. Briefly: Percent increase in life span of drug treated tumor( P388 leukemia cells)-bearing animal compared to that of untreated tumor bearing control when treated at optimal dose. The data set is classed as functional, Mus musculus.
Data set [9] has as its system P388. The data set can be described thus: Optimal dose administered intraperitoneally as a solution in 0.1 mL of 30% v/v ethanol-water on days 1,5 and 9 after intraperitoneal inoculation of 10 e6 P388 leukemia cells; ND means no data. In kind it is functional, Mus musculus.

18 molecules from ChEMBL document CHEMBL1123644, “Potential antitumor agents. 53. Synthesis, DNA binding properties, and biological activity of perimidines designed as "minimal" DNA-intercalating agents” (J Med Chem, 1987) can be followed below.

Active and inactive are the calls of the source. The calls are words filed in the database; no cut-off is given here.

A word on the IC50: it is the concentration needed to halve the response being measured. Read a low IC50 as greater potency in that assay. In general, pKa refers to the negative logarithm of the acid dissociation constant. A lower pKa goes with a group that gives up its proton readily. In general, ILS refers to the gain in survival time of treated over control animals, in per cent.

With `CN(C)CCCCNC(=O)C1=Nc2cccc3cccc(c23)N1`, the IC50 in the data set on L1210 amounted to 1500 nM.
For the molecule `CN(C)CCCCN1C=Nc2cccc3cccc1c23`, in the data set with L1210, the half-maximal inhibitory concentration (IC50) was determined as 2200 nM. The molecule also showed a pKa in data set [1] of 5.3.
With `CN(C)CCCN1C=Nc2cccc3cccc1c23`, half-maximal inhibition in the data set on L1210 (IC50) was put at 15300 nM. For the same molecule, the ILS entry in the data set on P388 [2] is “inactive”. Also, in the data set on P388 [3], the OD came to 150 mg/kg/day. Further, the pKa in data set [1] amounted to 5.1.
For `O=C(NCCN1CCOCC1)C1=Nc2cccc3cccc(c23)N1`, the half-inhibitory concentration (IC50) with L1210 stood at 14100 nM. This lies in the double-digit micromolar range.
In the data set on L1210, `CN(C)CCCSC1=Nc2cccc3cccc(c23)N1` gave an IC50 of 5700 nM. Compared with the last molecule, the IC50 is about 2.5-fold lower.
Take `CN(C)CCNC1=Nc2cccc3cccc(c23)N1`: the ILS entry with P388 [4] is “inactive”. Further, in the data set on L1210, the IC50 was found to be 2500 nM. Besides, the OD with P388 [3] is 65 mg/kg/day. Further, the Log K in the data set with Nucleic Acid [5] was 5.77; with Nucleic Acid [6], 5.9.
`CCN(CC)CCNC(=O)C1=Nc2cccc3cccc(c23)N1`: in the data set with L1210, the concentration for half-maximal inhibition (IC50) came out at 1100 nM. This counts as single-digit micromolar.
In the data set on L1210, `CN(C)CCCNC(=O)C1=Nc2cccc3cccc(c23)N1` gave a half-maximal inhibitory concentration (IC50) of 870 nM.
Turning to `CN(C)CCNC(=O)CC1=Nc2cccc3cccc(c23)N1`, in the data set with P388 [7], the ILS result is “inactive”. The same molecule yielded an IC50 with L1210 of 16700 nM. The OD in the data set on P388 [3] came to 65 mg/kg/day. Moreover, the Log K in the data set with Nucleic Acid [5] came to 5.74; in the data set with Nucleic Acid [6], 5.88.
In turn, `O=C(NCCN1CCCCC1)C1=Nc2cccc3cccc(c23)N1` displayed an IC50 in the data set on L1210 of 1300 nM.
For the molecule `CN(C)CCSC1=Nc2cccc3cccc(c23)N1`, the ILS result in the data set on P388 [4] was “inactive”. This molecule returned an IC50 in the data set with L1210 of 1800 nM. Besides, the OD with P388 [3] stood at 150 mg/kg/day. Besides, the Log K in the data set with Nucleic Acid [5] was 5.78; with Nucleic Acid [6], 6.1. The molecule also came in with a pKa in data set [1] of 2.66.
In the data set on L1210, `CN(C)CCN1C(=O)c2cccc3cccc(c23)C1=O` returned an IC50 of 1600 nM. The ILS in the data set on P388 [8] turned out to be 31%. The Log K is 5.46 in the data set with Nucleic Acid [5] and 5.87 with Nucleic Acid [6]. The OD in the data set with P388 [9] turned out to be 150 mg/kg/day.
Regarding `CN(C)CCCNC1=Nc2cccc3cccc(c23)N1`, the 50% inhibitory concentration (IC50) in the data set on L1210 was 4000 nM.
In the case of `CN(C)CCNC(=O)C1=Nc2cccc3cccc(c23)N1`, in the data set with P388 [4], the ILS result is “inactive”. In the data set on L1210, the concentration for half-maximal inhibition (IC50) was found to be 440 nM. The OD in the data set with P388 [3] is 150 mg/kg/day. Besides, the Log K with Nucleic Acid [5] and with Nucleic Acid [6] was 6.51 each time. The pKa in data set [1] was 1.74.
`CN(C)CCCCN1C(=O)c2cccc3cccc(c23)C1=O` returned an IC50 in the data set with L1210 of 1900 nM. That is a single-digit micromolar value.
Take `CN(C)CCNC(=O)C1=Nc2cccc3cncc(c23)N1`: the ILS result with P388 [4] is “inactive”. In the data set on L1210, this molecule displayed an IC50 of 21700 nM. Besides, in the data set with P388 [3], the OD stood at 65 mg/kg/day. Moreover, the Log K in the data set on Nucleic Acid [5] was 5.71; with Nucleic Acid [6] it was 5.88.
In the data set on L1210, `CN(C)CCCNC(=O)CC1=Nc2cccc3cccc(c23)N1` came in with a concentration for half-maximal inhibition (IC50) above 21000 nM.
As to `CN(C)CCN1C=Nc2cccc3cccc1c23`, in the data set on P388 [4], the ILS entry was “inactive”. The same molecule registered an IC50 with L1210 of 20000 nM. The molecule also came in with an OD in the data set on P388 [3] of 150 mg/kg/day. Also, the Log K with Nucleic Acid [5] was found to be 5.17; in the data set with Nucleic Acid [6], 5.31. This molecule yielded a pKa in data set [1] of 4.64.
